A selection: hits, their analogues and other compounds. The true share with any hit is near 2.2%.
Bim-Mcl-1: human Bim-Mcl-1 interaction inhibition; Bead-based flow cytometry, Bim peptide-Mcl-1 binding; inhibition, % at 10 µM; 190,000 tested, 0.1% active; AID 1009; in the data active means inhibition above about 40%;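 further: 0% = no compound tracer wells and 100% = peptide blocker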
Target sequence (Q07820 whole entry, looked up): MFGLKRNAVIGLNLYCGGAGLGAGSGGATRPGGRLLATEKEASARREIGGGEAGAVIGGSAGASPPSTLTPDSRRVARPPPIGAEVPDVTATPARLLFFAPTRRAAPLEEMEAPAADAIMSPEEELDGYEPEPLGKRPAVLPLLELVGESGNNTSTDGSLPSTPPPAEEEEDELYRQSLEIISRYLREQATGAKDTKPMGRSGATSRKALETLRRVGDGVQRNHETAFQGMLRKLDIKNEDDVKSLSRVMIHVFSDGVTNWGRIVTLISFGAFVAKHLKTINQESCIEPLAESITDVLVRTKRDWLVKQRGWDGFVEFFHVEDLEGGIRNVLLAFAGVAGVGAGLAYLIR
Mcl1 Bid PPI: disrupts binding of human Mcl-1 to Bid peptide; TR-FRET Mcl-1/Bid-Dy647 peptide binding, 1536-well; inhibition, % at 21.7 µM; 220,000 tested, 0.97% active; AID 1021;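 active means compounds that cut the binding signal by more than half at the single screening dose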;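 further: His-tagged Mcl-1 with europium anti-His antibody binding Bid BH3 peptide; 0% = Mcl-1 plus peptide wells and 100% = peptide-only wells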
RBBP9 inhibitor: human RBBP9 hydrolase inhibition | recombinant RBBP9, FP-Rh probe fluorescence polarization | inhibition, % at 7.94 µM | 220,000 tested, 0.2% active | AID 1515;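 active means inhibition above the campaign mean of all tested compounds plus 3 SD, cut at about 14% in these data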;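 further: plate controls were DMSO wells with RBBP9 for no effect and wells lacking RBBP9 protein for full effect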
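System: RBBP9 protein / Buffer or medium: Tris/NaCl buffer pH 8.0 with 0.1% Pluronic / Probe or stimulus: Serine-hydrolase probe FP-Rh, 375 nM pre-mixing / Dosing: 7.94 µM single dose, 0.794% DMSO / Times: enzyme-compound preincubation 30 min, then probe labeling 45 min, 25 °C / Technique: fluorescence polarization (mP), excitation 525 nm, emission 598 nm / Replication: singlicate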
MCL1-BIM inh: inhibitors of human MCL1 binding to BIM-BH3 peptide | Q07820 | GST-MCL1 / FITC-Bim-BH3 fluorescence polarization | inhibition, % at 10.9 µM | 320,000 tested, 0.68% active;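 active means inhibition above the mean inhibition of all tested compounds plus 3 SD, set per campaign, cut at about 40% in these data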;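 further: 0% = DMSO wells and 100% = unlabeled Bim-BH3 peptide control; higher means more loss of mP so more displacement of Bim peptide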
Mcl1 Noxa PPI: disrupts binding of human Mcl-1 to Noxa peptide. Q07820. TR-FRET Mcl-1/Noxa peptide binding, 2 h. inhibition, % at 21.7 µM. 220,000 tested, 1.5% active;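 active means compounds that cut the protein-peptide binding signal by more than 50% relative to plate controls in a single-dose test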;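 further: His-tagged Mcl-1 with rhodamine Noxa BH3 peptide and terbium anti-His antibody; 0% = Mcl-1 plus Noxa peptide wells and 100% = peptide-only wells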
EBV gp42 block: blocks Epstein-Barr virus glycoprotein 42 binding; Q1HVG2; Fluorescence polarization binding assay, mP read-out; inhibition, % (tested at 21.74 µM); 220,000 tested, 0.42% active; in the data active means inhibition above about 50%
Target sequence (Q1HVG2 whole entry, looked up): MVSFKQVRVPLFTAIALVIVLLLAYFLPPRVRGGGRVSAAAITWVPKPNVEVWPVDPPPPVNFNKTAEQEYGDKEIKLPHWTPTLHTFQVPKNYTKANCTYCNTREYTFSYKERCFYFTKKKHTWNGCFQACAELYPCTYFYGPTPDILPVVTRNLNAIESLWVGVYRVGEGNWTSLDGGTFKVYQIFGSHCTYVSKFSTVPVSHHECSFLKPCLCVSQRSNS
Numbers without * were called inactive.

For Cc1ccc(C)c(S(=O)(=O)N2CCN(CC(=O)N3CCc4ccccc4C3)CC2)c1 the results were Bim-Mcl-1 0, Mcl1 Bid PPI 62*, RBBP9 inhibitor -5, MCL1-BIM inh 2, Mcl1 Noxa PPI 7 and EBV gp42 block -17.
Screening O=C1NC2=C(C(=O)CCC2)C(c2ccccc2[N+](=O)[O-])N1 (configuration not stated) returned MCL1-BIM inh 51*.
`COc1ccc([C@@H]2CC=C(C(=O)O)[C@H](c3ccc(F)cc3)N2S(=O)(=O)c2ccccc2C)cc1` gave MCL1-BIM inh 4.
CC(C)(C)OC(=O)NC(Cc1ccccc1)C(=O)O (configuration not stated) was read as Mcl1 Bid PPI 60*, RBBP9 inhibitor -1, MCL1-BIM inh 4, Mcl1 Noxa PPI 36 and EBV gp42 block -7.
Screening CCn1c(C)cc(/C=C2/SC(=S)NC2=O)c1C returned Bim-Mcl-1 -5, Mcl1 Bid PPI -29, RBBP9 inhibitor 2, MCL1-BIM inh -66, Mcl1 Noxa PPI 6 and EBV gp42 block -158.
For Cc1cccc(-c2cc(C(=O)NCCCn3ccnc3)c3ccccc3n2)c1 the results were Bim-Mcl-1 -2, Mcl1 Bid PPI -27, RBBP9 inhibitor 2, Mcl1 Noxa PPI 5 and EBV gp42 block -5.
O=C(/C=C\Nc1ccc(Br)cc1)c1cccnc1 was read as Bim-Mcl-1 -4, Mcl1 Bid PPI -16, RBBP9 inhibitor -8, MCL1-BIM inh 4, Mcl1 Noxa PPI 4 and EBV gp42 block -8.
O=C(NCCc1ccccn1)c1nc(Cn2ccc([N+](=O)[O-])n2)no1 was read as MCL1-BIM inh 3.
For O=C1N/C(=N/Nc2ccccc2)S/C1=C\c1ccccc1 the results were Bim-Mcl-1 -5, Mcl1 Bid PPI -56, RBBP9 inhibitor 1, MCL1-BIM inh 19, Mcl1 Noxa PPI 97* and EBV gp42 block 5.
Screening O=S(=O)(c1ccccc1)N(CC1CO1)c1cccc2ccccc12 (configuration not stated) returned Bim-Mcl-1 -5, Mcl1 Bid PPI 0, RBBP9 inhibitor -12, MCL1-BIM inh -2, Mcl1 Noxa PPI 8 and EBV gp42 block 7.
C=CCNC(=O)/C(=C/c1cccc([N+](=O)[O-])c1)NC(=O)c1ccco1 was read as Bim-Mcl-1 0, Mcl1 Bid PPI -29, RBBP9 inhibitor -6, MCL1-BIM inh 1, Mcl1 Noxa PPI -6 and EBV gp42 block -23.
`N#CC1=C(S)N(c2ccccc2)C(c2ccc(-c3cc(Cl)ccc3Cl)o2)NC1=O` (configuration not stated) gave Bim-Mcl-1 -4, Mcl1 Bid PPI -32, RBBP9 inhibitor -6, MCL1-BIM inh -8, Mcl1 Noxa PPI 76* and EBV gp42 block -5.
C#CCOCCOCCOCCNc1nc(N2CCN(C(=O)[C@H](Cc3cc4ccccc4[nH]3)n3cc(C(N)CC(C)C)nn3)CC2)nc(N2CCN(C(=O)[C@H](CCC(=O)O)n3cc(C(N)[C@H](C)CC)nn3)CC2)n1 (some centres not stated) was read as Bim-Mcl-1 -1, Mcl1 Bid PPI 63*, RBBP9 inhibitor 1, MCL1-BIM inh 8, Mcl1 Noxa PPI 31 and EBV gp42 block -3.
Screening Cc1ccc(SC2=C(Sc3ccc(C)cc3)C(=O)c3ccccc3C2=O)cc1 returned Mcl1 Bid PPI 1, RBBP9 inhibitor 6, MCL1-BIM inh 31, Mcl1 Noxa PPI 69* and EBV gp42 block -7.
Screening Oc1cccc(/C=N/Nc2ncnc3c2ncn3Cc2ccccc2)c1 returned Bim-Mcl-1 -5, Mcl1 Bid PPI -11, RBBP9 inhibitor -10, MCL1-BIM inh 0, Mcl1 Noxa PPI 36 and EBV gp42 block -6.
COc1ccc(-n2c(=O)cc(N3CCOCC3)[nH]c2=O)cc1 was read as Bim-Mcl-1 -3, Mcl1 Bid PPI 92*, RBBP9 inhibitor -4, MCL1-BIM inh 4, Mcl1 Noxa PPI 10 and EBV gp42 block 3.
`O=C(Cc1ccc(Cl)cc1)Nc1ccc(N2CCCC2)cc1` gave Bim-Mcl-1 -4, Mcl1 Bid PPI -24, RBBP9 inhibitor -5, MCL1-BIM inh 6, Mcl1 Noxa PPI -6 and EBV gp42 block -22.
`Cc1ccc(C2C(C(=O)c3cc4ccccc4o3)=C(O)C(=O)N2CCN2CCOCC2)cc1` (configuration not stated) gave MCL1-BIM inh -7.
O=C1NCCCC2c3c(cc(Br)c(O)c3Br)OC12N1CCOCC1 (configuration not stated) was read as Bim-Mcl-1 -2, Mcl1 Bid PPI -22, RBBP9 inhibitor 6, MCL1-BIM inh -3, Mcl1 Noxa PPI 62* and EBV gp42 block -19.
C=CCn1c(SCC(=O)NCC2CCCO2)nc2scc(-c3ccco3)c2c1=O (configuration not stated) was read as Bim-Mcl-1 1, Mcl1 Bid PPI -25, RBBP9 inhibitor -4, MCL1-BIM inh -2, Mcl1 Noxa PPI 18 and EBV gp42 block -17.
Screening COc1ccc(S(=O)(=O)N(Cc2ccco2)Cc2cc3ccccc3[nH]c2=O)cc1 returned MCL1-BIM inh 0.
`N=c1oc2cc(O)ccc2cc1C(=O)Nc1ccccn1` gave Bim-Mcl-1 0, Mcl1 Bid PPI -20, RBBP9 inhibitor -4, MCL1-BIM inh -7, Mcl1 Noxa PPI 13 and EBV gp42 block 77*.
For O=C(O)CSCC(=O)Nc1ccc(-c2nc3ccccc3s2)cc1 the results were Mcl1 Bid PPI -10, RBBP9 inhibitor -7, MCL1-BIM inh 1, Mcl1 Noxa PPI 56* and EBV gp42 block -5.
`COc1ccc2c(=O)c3c(=O)n(Cc4ccco4)c(-c4ccco4)nc3oc2c1` gave Bim-Mcl-1 0, Mcl1 Bid PPI -3, RBBP9 inhibitor 0, MCL1-BIM inh 26, Mcl1 Noxa PPI 70* and EBV gp42 block 27.
CCN(c1ccccc1)S(=O)(=O)c1ccc(F)cc1 was read as Bim-Mcl-1 -2, Mcl1 Bid PPI 14, RBBP9 inhibitor -12, MCL1-BIM inh 0, Mcl1 Noxa PPI 14 and EBV gp42 block 0.
`Cc1ccc(Cl)c(OCCCN(C)Cc2ccccc2)c1` gave Mcl1 Bid PPI 77*, RBBP9 inhibitor -3, MCL1-BIM inh 1, Mcl1 Noxa PPI 18 and EBV gp42 block -8.
`Cc1cnc([N+](=O)[O-])n1CCOC(=O)NC(=O)c1ccc(C(F)(F)F)cc1` gave Bim-Mcl-1 -3, Mcl1 Bid PPI -39, RBBP9 inhibitor 0, MCL1-BIM inh 1, Mcl1 Noxa PPI -3 and EBV gp42 block -21.
Screening CC(C)CCN(C(=O)COc1ccc(C#N)cc1)c1c(N)n(Cc2ccccc2)c(=O)[nH]c1=O returned Bim-Mcl-1 -1, Mcl1 Bid PPI -36, RBBP9 inhibitor -1, MCL1-BIM inh -3, Mcl1 Noxa PPI 5 and EBV gp42 block 4.
CNc1cnn(-c2ccccc2)c(=O)c1Cl was read as Bim-Mcl-1 -2, Mcl1 Bid PPI -12, RBBP9 inhibitor -3, MCL1-BIM inh 7, Mcl1 Noxa PPI 10 and EBV gp42 block -14.
Screening CN(C)c1ccc(C(CC(=O)O)NC(=O)c2ccc(Cl)cc2)cc1 (configuration not stated) returned Bim-Mcl-1 2, Mcl1 Bid PPI -91, RBBP9 inhibitor -7, MCL1-BIM inh 2, Mcl1 Noxa PPI 52* and EBV gp42 block -6.
`CCOc1ccc2nc(N3C(=O)/C(=C/c4ccc(Cl)cc4)NC3=S)sc2c1` gave Bim-Mcl-1 -5, Mcl1 Bid PPI 93*, RBBP9 inhibitor -3, Mcl1 Noxa PPI 86* and EBV gp42 block 64*.
`COC(=O)c1cc(S(=O)(=O)NCCN2CCN(c3ccccc3F)CC2)c[nH]1` gave MCL1-BIM inh 4.

Screening results deposited in PubChem by several laboratories.
